This is a sample that favours compounds with a hit; in the whole collection about 27% have one here.
CYP2C9 act: human CYP2C9 activators, primary screen, biochemical, luminescence. 96,000 compounds, 1.4% hits. activation factor at 5 µM. recombinant CYP2C9, luciferin-H conversion; hits give high values; factor 1 = untreated enzyme, 0 = blocked. Cytochrome P450 2C9 (Homo sapiens), P11712;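 active = activation factor of 2 or more for CYP2C9 at a 5 µM dose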;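 also: 0 = sulfaphenazole-blocked wells and 1 = vehicle-only wells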
Cav3 T inh: Cav3.2 calcium influx blockers – cell-based, Fluo-4 calcium fluorescence, FDSS, MLSMR library, primary screen. Voltage-dependent T-type calcium channel subunit alpha-1H (Homo sapiens), O95180. Cav3.2-expressing cells; hits give low values. B-score at 10 µM. 100,000 compounds, 4% hits. AID 449739, 2010;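 active = single-dose well whose peak fluorescence ratio is a statistical outlier from its plate by either plate-standardised score or position-corrected B-score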
CYP2C19 act: human CYP2C19 activators, primary screen, biochemical, luminescence; recombinant CYP2C19, luciferin-H EGE luminescence; hits give high values; 0 = fully inhibited enzyme, 1 = untreated enzyme; Cytochrome P450 2C19 (Homo sapiens), P33261; AID 1025, 2008; activation factor at 5 µM; 96,000 tested, under 10 active;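 active = activation factor of at least 2 at 5 µM in the primary screen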;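 also: 0 = wells with 2.5 mM tranylcypromine and 1 = vehicle-only wells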
Target sequence (P33261 whole entry, looked up): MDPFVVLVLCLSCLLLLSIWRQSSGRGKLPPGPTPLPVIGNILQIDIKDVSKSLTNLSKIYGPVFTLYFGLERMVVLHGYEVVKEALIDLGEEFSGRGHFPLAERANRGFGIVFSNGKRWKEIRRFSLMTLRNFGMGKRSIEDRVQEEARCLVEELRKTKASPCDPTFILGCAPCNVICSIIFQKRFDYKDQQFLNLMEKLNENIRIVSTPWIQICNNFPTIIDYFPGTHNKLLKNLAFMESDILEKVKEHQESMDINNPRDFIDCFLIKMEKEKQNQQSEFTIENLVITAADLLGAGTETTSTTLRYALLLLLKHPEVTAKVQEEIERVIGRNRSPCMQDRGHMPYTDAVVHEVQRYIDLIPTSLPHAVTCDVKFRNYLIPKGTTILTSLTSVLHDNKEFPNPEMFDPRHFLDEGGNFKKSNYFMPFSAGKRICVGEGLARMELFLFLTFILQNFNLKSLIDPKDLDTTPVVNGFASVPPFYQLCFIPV
CYP2C19 inhib: blockers of cytochrome P450 2C19 activity – biochemical, luminescence, ADME assay, primary screen; P33261; CYP2C19 Supersomes, luciferin-H EGE luminescence, 30 min; inhibition, % at 5 µM; 96,000 compounds, 21% hits; AID 778, 2007;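 active = CYP2C19 inhibition above a set limit at 5 µM in the primary screen, cut at about 50% in these data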;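 also: plate controls were negative control wells for no effect and 2.5 mM tranylcypromine positive control for full effect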
CYP2C9 inh: blockers of cytochrome P450 2C9 activity – biochemical, luminescence, ADME assay, primary screen. 96,000 compounds, 20% hits. inhibition, % at 5 µM. CYP2C9 Supersomes, luciferin-H conversion. AID 777, 2007. P11712;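 active = blocking of liver enzyme CYP2C9 beyond about 50% at 5 µM, limit read from the data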
Rev-RRE block: HIV-1 Rev-RRE binding inhibitors, primary screen, biochemical, FRET, protein-RNA interaction; 97,000 compounds, 0.79% hits; P05866; Rev peptide-RRE RNA binding; AID 704, 2007; inhibition, % at 8 µM;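 active = inhibition above the screen-wide mean plus 3 SD, cut at about 35% in these data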;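 also: 0% = median DMSO wells and 100% = median Neomycin B control wells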
Target sequence (P05866 whole entry, looked up): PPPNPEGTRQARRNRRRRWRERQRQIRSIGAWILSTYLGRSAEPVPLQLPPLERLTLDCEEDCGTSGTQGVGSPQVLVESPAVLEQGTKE
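System: Cy5-labelled duplex RRE RNA binding fluorescein-labelled HIV Rev peptide; Signal: fluorescein-to-Cy5 FRET, 480 nm excitation; Also added: labelled Rev peptide; Compound: one concentration, 8 µM nominal; Buffer or medium: HEPES pH 7.5 salt buffer with EDTA; Read-out: % inhibition of FRET ratio versus controls; Schedule: 5 min preincubation and 15 min binding, 25 °C.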
* = called active by the depositor; . = no result shown.

SMILES	CYP2C9 act	Cav3 T inh	CYP2C19 act	CYP2C19 inhib	CYP2C9 inh	Rev-RRE block
COc1ccccc1NC(=O)CSc1nc2n[nH]c(C)c2c(=N)n1-c1ccccc1Cl	.	-2.95	.	.	.	4.7
COCCCNC(=O)c1ccc(N(C)S(=O)(=O)c2ccc(OC)cc2)cc1	0.3	-0.0176	0.9	12.2	69.5*	2.1
O=C(Cc1ccccc1)NC(NCCCN1CCOCC1)(C(F)(F)F)C(F)(F)F	0.8	0.537	0.8	15.2	18.1	2.8
CCSCCOC(=O)C1=C(C)NC(=O)NC1c1cccc(OC)c1OC (configuration not stated)	0.7	-0.356	0.2	79.9*	27.2	2.9
O=C(O)C1CC1c1ccc(Br)cc1 (configuration not stated)	1.1	0.416	1.1	-10.9	-12.9	2.5
CC(C)N=Cc1c(O)[nH]c2ccccc12	0.5	-0.197	0.9	5.4	54.5*	3.8
Cc1ccc(C(C(=O)NCc2ccccc2)N(C(=O)c2csnn2)c2cccc3ccccc23)o1 (configuration not stated)	0.9	-7*	0.5	47.3	13.5	-1.2
O=C(NCc1cccnc1)c1c[nH]c2cc3c(cc2c1=O)OCCO3	1	0.241	1.1	-6.9	1.5	-0.9
Cc1ccc(C(=O)N2CCOCC2)cc1S(=O)(=O)Nc1cccc(C)c1C	.	1.86	.	.	.	3.9
CCCc1cc(=O)oc2cc(C)c3c(C)coc3c12	0.7	-0.923	0.5	52.8*	29.6	1.3
COc1ccc(C2CC(=O)N3CN(c4ccccc4F)CSC3=C2C#N)cc1OC (configuration not stated)	0.2	1.31	0.9	7.5	83.9*	-0.2
O=C(Nc1nnc(C(F)(F)F)s1)C1COc2ccccc2O1 (configuration not stated)	0	-4.25*	0.4	56.0*	98.7*	-1.5
O=S(=O)(c1ccc(N2CCCC2)cc1)C(F)(F)F	1.1	-1.06	1	2.7	-12.2	8.9
O=C(CSc1nnc(Cc2ccccc2)o1)NCCN1C(=O)CSC1=O	1	-0.343	1	4.7	-4.3	2.0
Cc1nc2c(Br)cc(Br)cc2cc1O	0.4	-5.06*	0.7	28.8	62.2*	0.3
Cn1c(Cn2nnc3ccccc32)nnc1SCC(=O)N1CCc2ccccc21	1	-0.25	1.1	-6.6	-3.9	4.9
Cc1cc(C)n(S(=O)(=O)c2ccc3ccccc3c2)n1	2.3*	-0.717	0.4	61.3*	-133.1	3.2
O=C(OCc1nnc(-c2ccccc2)o1)c1ccco1	0.9	0.566	0.8	18.1	6.5	5.0
N#CC1=C(N)SC(N)=C(C#N)C1Cc1ccccc1	0.7	-1.13	0.5	45.7	33.6	47.0*
N#Cc1nc(-c2cccs2)oc1N1CCN(Cc2ccccc2)CC1	1.2	-0.822	0.8	19.3	-17.1	16.4
COc1cc(C)c(C(C)C)cc1S(=O)(=O)N1CCN(C)CC1	1.5	0.00902	1	3.9	-54.4	3.3
CCCOc1ccc2oc(=O)c3c(c2c1)CCCN3C(=O)CN(C)Cc1ccccc1	0.1	-0.445	0.4	55.3*	86.1*	3.9
O=C(NCC1CCCO1)c1ccc2c(c1)S(=O)(=O)c1ccccc1C2=O (configuration not stated)	.	0.859	.	.	.	.
COCCn1c(SCC(=O)Nc2ncc(Cl)c(C)c2Cl)nc2ccccc21	0.5	-1.23	0.1	92.9*	47.4	3.6
Cn1cc(S(=O)(=O)N2CCN(c3cccc(C(F)(F)F)c3)CC2)c(=O)n(C)c1=O	1.5	0.179	0.7	26.9	-45.7	4.8
SMILES	CYP2C9 act	Cav3 T inh	CYP2C19 act	CYP2C19 inhib	CYP2C9 inh	Rev-RRE block
CC(=O)SCC(C)C(=O)NCc1ccccc1 (configuration not stated)	1	-0.547	0.4	63.5*	-0.3	1.8
CCCCn1c(=O)[nH]c(=O)c2c1nc(CN1C(=O)c3ccccc3S1(=O)=O)n2CCC	0	1.19	0.2	80.0*	97.9*	4.6
COc1ccc(Cn2c(=O)c3c(nc(NCCO)n3C)n(C)c2=O)cc1	1.3	-0.058	1	1.1	-34.8	.
Oc1c(C(c2ccccc2)N2CCN(Cc3ccccc3)CC2)sc2ncnn12 (configuration not stated)	0.3	0.0146	0.2	78.0*	67.0*	3.9
CC1(C)Cc2[nH]c(=S)c(C#N)cc2CO1	0.9	-0.0231	1	4.6	12.1	5.0
COc1ccc(NC(=S)NCCc2ccccc2OC)c(OC)c1	1.1	-1.2	0	99.3*	-11.5	5.7
CCOC(=O)c1nc2cc3n(c(CC(C)C)c-2c1C)CC(C)=C3C	.	-0.0551	.	.	.	21.6
CCOc1ccc(C(=O)CN2CCN(S(=O)(=O)c3ccc(Br)cc3)CC2)cc1	0.9	0.558	0.6	36.5	8.2	14.8
COc1ccc(Cl)cc1NC(=O)CC(C)c1ccccc1 (configuration not stated)	4*	-7.65*	0.2	84.6*	-296.4	6.8
CC(C)(C)C(=O)Nc1nnc(CSCc2ccccc2F)s1	0.4	-0.0989	0.4	58.7*	56.0*	8.1
Cn1c(SCC(=O)NC2CC2)nnc1C(F)(F)F	1.1	-2.66	1	2.3	-8.2	.
O=C(c1ccc(=O)n(Cc2ccccc2)n1)N1CCN(C/C=C/c2ccccc2)CC1	0.1	0.35	0.3	68.9*	91.7*	11.5
O=C(CSc1nnnn1C1CCCCC1)Nc1nc2c(s1)CCCC2	0.7	-2.53	0.2	78.4*	34.0	15.5
COC(=O)c1cc(=O)n(CCc2ccc(OC)cc2)c(=Nc2ccc(F)c(Cl)c2)s1	0.4	-4.51	0.7	27.5	55.5*	16.3
CCn1c(CNC(=O)COc2ccc(C(C)C)cc2)nnc1SCC(=O)Nc1ccccc1F	0.3	-1.9	0.5	52.6*	71.0*	5.0
Cc1nc(=O)c(-c2ccccc2)c(C)n1-c1ccc(O)cc1	1	0.0175	0.5	54.0*	-2.1	-1.6
O=C(Nc1ccc(F)cc1)N(Cc1ccco1)Cc1cc2cc3c(cc2[nH]c1=O)OCO3	1.1	0.323	1	-3.2	-8.2	36.8*
O=c1c2c(nc3c(-c4cccc5ccccc45)c[nH]n13)CCC2	0.3	0.525	0.9	7.2	69.3*	-2.0
COc1ccc(-c2cc3nc4n(c(=O)c3s2)CCC4)cc1	0.5	-2.01	0.3	70.1*	51.1*	3.4
COc1cc2ccccc2cc1C(=O)Nc1cccnc1	0.7	-0.962	0.6	43.8	31.5	5.7
O=C1CN(Cc2ccccc2)C(=NCc2ccco2)S1	0	-0.273	0.1	90.0*	97.2*	-3.0
CC(C)(C)NC(=O)NC(=O)COC(=O)c1cc(=O)[nH]c2ccccc12	0.6	-0.00151	0.8	15.3	35.2	8.8
COc1ccc(CCNC(=O)CCn2cccc2)cc1OC	0.8	-1.3	0.6	36.7	19.5	-0.5

Assay outcomes deposited in PubChem BioAssay by several laboratories.
